In brackets after ≈: the same amount, converted by molar mass.
Tests used:
[1] = Ratio of the ILS tested compound/quinocarcin was determined for day one in CD2F1 mice.; format: functional, Mus musculus
In short: (§1)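 CD2F1 mice (5 per group) received 10^6 P388 cells ip. Drug was given ip on day 1 or on days 1–5. ILS was taken as (T/C − 1) × 100 from median survival times, and each compound's ILS was divided by the ILS of quinocarcin.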

[2] = Ratio of the ILS tested compound/quinocarcin was determined in CD2F1 mice on days 1-5.; format: functional, Mus musculus; in short: as §1
HeLa = test: In vitro concentration required to inhibit the growth of HeLa S3 cells by 50%; format: functional, cell-based; settings: Homo sapiens
In short: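 HeLa S3 cells (5 × 10⁴) seeded in Eagle's MEM with 10% FBS and 0.06 mg/mL kanamycin; graded drug concentrations, diluted in growth medium, added 24 h after seeding. Incubated 72 h at 37 °C, humidified 5% CO₂. Monolayers then washed, detached with 0.05% trypsin/0.02% EDTA and counted electronically; IC50 taken as concentration giving 50% growth inhibition.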

CCRF S-180 [3] = test: Ratio of ILS tested compound/quinocarcin against murine sarcoma S-180 tumor cell line implanted subcutaneously in mice and the compound administered intravenously at a dose of 12.5 mg/kg on days 1-5.; format: functional, Mus musculus; settings: route intravenous
[4] = Antitumor activity in vivo in CD2F1 mice measured in terms of percent increase in lifespan calculated at a dose of 6.25 mg/kg intraperitoneally on day one.; format: functional; settings: Mus musculus, ip, route intraperitoneal
In short: (§2)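 P388 lymphocytic leukemia cells (1×10^6) were implanted ip into CD2F1 mice (about 22 g), five mice per group. Drug was given ip from the day after implantation, either once (day 1) or daily on days 1–5. ILS = (T/C − 1) × 100, where T and C are the median survival times of treated and control mice.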

[5] = Antitumor activity in vivo in CD2F1 mice measured in terms of percent increase in lifespan calculated at a dose of 6.25 mg/kg intraperitoneally on days 1-5.; format: functional; settings: Mus musculus, ip, route intraperitoneal; in short: as §2
[6] = Antitumor activity in vivo in CD2F1 mice measured in terms of percent increase in lifespan calculated at a dose of 25 mg/kg intraperitoneally on day one.; format: functional; settings: Mus musculus, ip, route intraperitoneal; in short: as §2
[7] = Antitumor activity in vivo in CD2F1 mice measured in terms of percent increase in lifespan calculated at a dose of 12.5 mg/kg intraperitoneally on day one.; format: functional; settings: Mus musculus, ip, route intraperitoneal; in short: as §2
[8] = Antitumor activity in vivo in CD2F1 mice measured in terms of percent increase in lifespan calculated at a dose of 3.13 mg/kg intraperitoneally on days 1-5.; format: functional; settings: Mus musculus, ip, route intraperitoneal; in short: as §2
St-4 [9] = test: Ratio of ILS tested compound/quinocarcin against St-4 tumor cell line implanted subcutaneously in mice and the compound administered intravenously at a dose of 13.8 mg/kg on days 1-5.; format: functional, Homo sapiens; settings: route intravenous
Homo sapiens [10] = test: Ratio of ILS tested compound/quinocarcin against human mammary carcinoma MX-1 cell line implanted subcutaneously in mice and the compound administered intravenously at a dose of 4.41 mg/kg on days 1-5.c means number of cured mice.; format: functional; settings: route intravenous
Homo sapiens [11] = test: Ratio of ILS tested compound/quinocarcin against human mammary carcinoma MX-1 cell line implanted subcutaneously in mice and the compound administered intravenously at a dose of 5.59 mg/kg on days 1-5.c means number of cured mice.; format: functional; settings: route intravenous
St-4 [12] = test: Ratio of ILS tested compound/quinocarcin against St-4 tumor cell line implanted subcutaneously in mice and the compound administered intravenously at a dose of 8.78 mg/kg on days 1-5.; format: functional, Homo sapiens; settings: route intravenous
CCRF S-180 [13] = test: Ratio of ILS tested compound/quinocarcin against murine sarcoma S-180 tumor cell line implanted subcutaneously in mice and the compound administered intravenously at a dose of 10 mg/kg on days 1-5.; format: functional, Mus musculus; settings: route intravenous
[14] = Antitumor activity in vivo in CD2F1 mice measured in terms of percent increase in lifespan calculated at a dose of 5-10 mg/kg intraperitoneally on days 1-5.; format: functional, Mus musculus; in short: as §2
Co-3 = test: Ratio of ILS tested compound/quinocarcin against Co-3 tumor cell line implanted subcutaneously in mice and the compound administered intravenously at a dose of 13.8 mg/kg on days 1-5.; format: functional, Homo sapiens; settings: route intravenous
LC-06 cell line = test: Ratio of ILS tested compound/quinocarcin against LC-06 cell lines implanted subcutaneously in mice and the compound administered intravenously at a dose of 5.59 mg/kg on days 1-5.; format: functional, Homo sapiens; settings: route intravenous

Structure (SMILES) | R [1] | R [2] | IC50 (HeLa) | ILS at 6.25 mg/kg [5] | ILS at 12.5 mg/kg [7] | also measured
CCSC1=C(OC)C(=O)C2=C(C[C@H]3[C@H]4[C@H](C(=O)O)C[C@@H](C(C#N)N3[C@H]2CO)N4C)C1=O (stereo partly specified) | 0.67 | 0.65 | 2.42 µg/mL (≈ 5.41 µM) | 51% |  | T/C (CCRF S-180 [3]): 0.47; ILS at 6.25 mg/kg [4]: 29%
COC1=C(SC(C)C)C(=O)C2=C(C1=O)[C@@H]1COC3[C@@H]4C[C@@H](C(=O)O)[C@H]([C@H](C2)N31)N4C (stereo partly specified) | 1.29 | 1 | 0.79 µg/mL (≈ 1.82 µM) | 81% |  | ILS at 6.25 mg/kg [4]: 31%
CCSC1=C(OC)C(=O)C2=C(C1=O)[C@H](CO)N1C(C#N)[C@@H]3C[C@@H](C(=O)O)[C@H]([C@@H]1C2)N3C (stereo partly specified) | 0.72 | 0.76 | 2.88 µg/mL (≈ 6.44 µM) | 59% |  | ILS at 25 mg/kg [6]: 31%
CC(C)Sc1c(O)c2c(c(O)c1SC(C)C)[C@H](CO)N1C(C#N)[C@@H]3C[C@@H](C(=O)O)[C@H]([C@@H]1C2)N3C (stereo partly specified) | 1 | 1.09 | < 0.03 µg/mL | 102% | 51% | 
CCSc1c(O)c2c(c(O)c1SCC)[C@H](CO)N1C(C#N)[C@@H]3C[C@@H](C(=O)O)[C@H]([C@@H]1C2)N3C (stereo partly specified) |  |  | < 0.03 µg/mL |  |  | 
CCCSC1=C(SCCC)C(=O)C2=C(C[C@H]3[C@H]4[C@H](C(=O)O)C[C@@H](C(C#N)N3[C@H]2CO)N4C)C1=O (stereo partly specified) | 1.17 | 0.48 | 0.05 µg/mL (≈ 0.0989 µM) | 42% |  | ILS at 25 mg/kg [6]: 56%
CN1[C@@H]2[C@H](C(=O)O)C[C@H]1C(C#N)N1[C@@H](CO)C3=C(C[C@@H]21)C(=O)C(SC(C)(C)C)=C(SC(C)(C)C)C3=O (stereo partly specified) | 1.26 | 0.5 | 0.004 µg/mL (≈ 0.00749 µM) |  |  | ILS at 3.13 mg/kg [8]: 46%; ILS at 25 mg/kg [6]: 48%
COc1cccc2c1[C@@H]1COC3[C@@H]4C[C@@H](C(=O)O)[C@H]([C@H](C2)N31)N4C (stereo partly specified) | 1 | 1 | 0.11 µg/mL (≈ 0.333 µM) |  | 48% | T/C (St-4 [9]): 0.42; T/C (Homo sapiens [10]): 0; T/C (Homo sapiens [11]): 0.01; T/C (St-4 [12]): 0.55; T/C (CCRF S-180 [13]): 0.74; ILS [14]: 120%; T/C (Co-3): 0.22; T/C (LC-06 cell line): 0.23
CN1[C@@H]2[C@H](C(=O)O)C[C@H]1C(C#N)N1[C@@H](CO)c3c(O)c(SCCO)c(SCCO)c(O)c3C[C@@H]21 (stereo partly specified) | 0.44 | 0.39 | 3.24 µg/mL (≈ 6.33 µM) | 41% |  | ILS at 6.25 mg/kg [4]: 18%
CN1[C@@H]2[C@H](C(=O)O)C[C@H]1C(C#N)N1[C@@H](CO)c3c(O)ccc(O)c3C[C@@H]21 (stereo partly specified) |  |  | 6.1 µg/mL (≈ 17 µM) | 23% | 23% | 
CN1[C@@H]2[C@H](C(=O)O)C[C@H]1C(C#N)N1[C@@H](CO)C3=C(C[C@@H]21)C(=O)C(SCCO)=C(SCCO)C3=O (stereo partly specified) | 0.62 |  | 2.47 µg/mL (≈ 4.85 µM) | 20% | 26% | 

Reference: ChEMBL document CHEMBL1125273, “Synthesis and biological evaluation of quinocarcin derivatives: thioalkyl-substituted quinones and hydroquinones” (J Med Chem, 1991)
